Measured values: ChEMBL document CHEMBL1135984, “Mechanism-based design of parasite-targeted artemisinin derivatives: synthesis and antimalarial activity of new diamine containing analogues” (J Med Chem, 2002)

What was measured:
Plasmodium falciparum [1] = assay: (§1) In vitro inhibitory concentration against chloroquine-resistant Plasmodium falciparum K1; format: functional, organism-based
Outline: (§2)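 48 h growth assay in human erythrocytes (2% parasitemia, 0.5% haematocrit) in RPMI 1640 with 25 mM HEPES, 32 mM NaHCO3 and 10% human serum, under 3% O2/4% CO2/93% N2 at 37 °C. DMSO stocks diluted in medium; triplicates. 0.5 μCi [3H]-hypoxanthine added at 24 h, uptake counted 24 h later. IC50 by probit interpolation of log dose–response versus drug-free controls.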

Plasmodium falciparum [2] = assay: In vitro inhibitory concentration against chloroquine-sensitive Plasmodium falciparum HB3; format: functional, organism-based; outline: as §2
Plasmodium falciparum [3] = assay: as §1; format: functional, organism-based; outline: as §2; remark: listed apart in the source
Mus musculus [4] = species on record: Mus musculus; assay: 90% effective dose against Plasmodium yoelii in mice (Mus musculus); format: functional
Mus musculus [5] = species on record: Mus musculus; assay: 50% effective dose against Plasmodium yoelii in mice (Mus musculus); format: functional
Mus musculus [6] = assay: 50% effective dose for antimalarial activity (in vivo) against Plasmodium berghei; format: functional
Outline: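 Male Swiss albino mice, 18-22 g, infected ip with 10^7 P. berghei NS parasitized erythrocytes. Dosed ip or orally once daily for 4 days from the day of infection, in methanol/PBS/DMSO (2:5:3 v/v). Parasitemia read the day after the last dose. ED50 (50% suppression versus vehicle controls) taken from a plot of log dose against parasitemia.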

`C[C@@H]1CC[C@H]2[C@@H](C)C(=O)O[C@@H]3O[C@@]4(C)CC[C@@H]1[C@]32OO4` [ARTEMISININ] was tested. Which IC50 (Plasmodium falciparum [1]) did it give?
Its IC50 is 12.5 nM.

`C[C@H]1[C@@H](OCc2ccc(CN3CCN(c4ccc(F)cc4)CC3)cc2)O[C@@H]2OC3(C)CCC4[C@H](C)CC[C@@H]1[C@]42OO3` (single isomer, unassigned) was tested. Which IC50 (Plasmodium falciparum [2]) did it give?
Its IC50 is 2.3 nM.

And the IC50 (Plasmodium falciparum [1])?
The IC50 was 6.3 nM.

What does the source list for `CO[C@H]1O[C@@H]2O[C@@]3(C)CC[C@H]4[C@H](C)CC[C@@H]([C@H]1C)[C@@]24OO3` [ARTEMETHER]?
IC50 (Plasmodium falciparum [2]): 9.2 nM; IC50 (Plasmodium falciparum [1]): 6.5 nM; IC50 (Plasmodium falciparum [3]): 7.94 nM

For `C[C@H]1[C@@H](CCN2CCCCC2)O[C@@H]2OC3(C)CCC4[C@H](C)CC[C@@H]1[C@]42OO3` (single isomer, unassigned), which IC50 (Plasmodium falciparum [1]) is on record?
Its IC50 is 4.83 nM.

Which results are given for `C[C@H]1[C@@H](CCN2CCN(c3cccc(C(F)(F)F)c3)CC2)O[C@@H]2OC3(C)CCC4[C@H](C)CC[C@@H]1[C@]42OO3` (single isomer, unassigned)?
ED90 (Mus musculus [4]): < 10 mg/kg; ED50 (Mus musculus [5]): < 10 mg/kg; ED50 (Mus musculus [6]): 3.12 mg/kg; IC50 (Plasmodium falciparum [1]): 6.19 nM

What does the source list for `C[C@H]1[C@@H](CCN2CCN(c3ccc(F)cc3)CC2)O[C@@H]2OC3(C)CCC4[C@H](C)CC[C@@H]1[C@]42OO3` (single isomer, unassigned)?
ED90 (Mus musculus [4]): 10 mg/kg; ED50 (Mus musculus [5]): < 10 mg/kg; IC50 (Plasmodium falciparum [1]): 5.96 nM

For `C[C@H]1[C@@H](OCc2ccc(CN3CCN(c4ccc(C(F)(F)F)cc4)CC3)cc2)O[C@@H]2OC3(C)CCC4[C@H](C)CC[C@@H]1[C@]42OO3` (single isomer, unassigned), which IC50 (Plasmodium falciparum [2]) is on record?
The IC50 was 8.1 nM.

And the IC50 (Plasmodium falciparum [1])?
Its IC50 is 12.5 nM.

For `C[C@H]1[C@@H](OCc2cccc(CN3CCN(c4ccc([N+](=O)[O-])cc4)CC3)c2)O[C@@H]2OC3(C)CCC4[C@H](C)CC[C@@H]1[C@]42OO3` (single isomer, unassigned), which IC50 (Plasmodium falciparum [2]) is on record?
The IC50 was 4.3 nM.

And the IC50 (Plasmodium falciparum [1])?
The IC50 was 4.3 nM.

`C[C@H]1[C@@H](CCN2CCN(c3ccc([N+](=O)[O-])cc3)CC2)O[C@@H]2OC3(C)CCC4[C@H](C)CC[C@@H]1[C@]42OO3` (single isomer, unassigned) was tested. Which ED90 (Mus musculus [4]) did it give?
Its ED90 is greater than 10 mg/kg.

And the ED50 (Mus musculus [5])?
The ED50 was less than 10 mg/kg.

What about the IC50 (Plasmodium falciparum [1]) of the same molecule?
Its IC50 is 4.29 nM.

With `C[C@H]1[C@@H](CCN2CCN(Cc3ccccc3)CC2)O[C@@H]2OC3(C)CCC4[C@H](C)CC[C@@H]1[C@]42OO3` (single isomer, unassigned) as the molecule, how does the ED90 (Mus musculus [4]) read?
Its ED90 is greater than 10 mg/kg.

What about the ED50 (Mus musculus [5]) of the same molecule?
The ED50 was less than 10 mg/kg.

What about the IC50 (Plasmodium falciparum [1]) of the same molecule?
The IC50 was 4.22 nM.

Which IC50 (Plasmodium falciparum [1]) does the source give for `C[C@H]1[C@@H](OCc2ccc(CN3CCN(c4ccccc4)CC3)cc2)O[C@@H]2OC3(C)CCC4[C@H](C)CC[C@@H]1[C@]42OO3` (single isomer, unassigned) here?
The IC50 was 8.2 nM.

`C[C@H]1[C@@H](CCN2CCN(c3ccc(Cl)cc3)CC2)O[C@@H]2O[C@]3(C)CC[C@H]4[C@H](C)CC[C@@H]1[C@@]24OO3` was tested. Which IC50 (Plasmodium falciparum [1]) did it give?
The IC50 was 8.16 nM.

How did the IC50 (Plasmodium falciparum [1]) turn out when `C[C@H]1[C@@H](CCN2CCOCC2)O[C@@H]2OC3(C)CCC4[C@H](C)CC[C@@H]1[C@]42OO3` (single isomer, unassigned) was run?
The IC50 was 4.22 nM.

For `C[C@H]1[C@H](OC(=O)CCC(=O)[O-])O[C@@H]2O[C@@]3(C)CC[C@H]4[C@H](C)CC[C@@H]1[C@@]24OO3.[Na+]` [SODIUM ARESUNATE], which ED90 (Mus musculus [4]) is on record?
The ED90 was 100 mg/kg.

And the ED50 (Mus musculus [5])?
The ED50 was 1.6 mg/kg.

How did the IC50 (Plasmodium falciparum [2]) turn out when `C[C@H]1[C@@H](OCc2ccc(CN3CCN(Cc4ccccc4)CC3)cc2)O[C@@H]2O[C@]3(C)CC[C@H]4[C@H](C)CC[C@@H]1[C@@]24OO3` was run?
The IC50 was 1.8 nM.

What about the IC50 (Plasmodium falciparum [1]) of the same molecule?
The IC50 was 3.8 nM.

For `C[C@H]1[C@@H](OCc2cccc(CN3CCN(c4ccc(Cl)cc4)CC3)c2)O[C@@H]2OC3(C)CCC4[C@H](C)CC[C@@H]1[C@]42OO3` (single isomer, unassigned), which IC50 (Plasmodium falciparum [1]) is on record?
The IC50 was 13.3 nM.

`C[C@H]1[C@@H](OCc2cccc(CN3CCN(c4cccc(C(F)(F)F)c4)CC3)c2)O[C@@H]2OC3(C)CCC4[C@H](C)CC[C@@H]1[C@]42OO3` (single isomer, unassigned) was tested. Which IC50 (Plasmodium falciparum [1]) did it give?
The IC50 was 22.5 nM.

Which IC50 (Plasmodium falciparum [1]) does the source give for `C[C@H]1[C@@H](OCc2ccc(CN3CCN(c4ccc([N+](=O)[O-])cc4)CC3)cc2)O[C@@H]2OC3(C)CCC4[C@H](C)CC[C@@H]1[C@]42OO3` (single isomer, unassigned) here?
The IC50 was 138 nM.

For `C[C@H]1[C@@H](OCc2cccc(CN3CCN(c4ccccc4)CC3)c2)O[C@@H]2OC3(C)CCC4[C@H](C)CC[C@@H]1[C@]42OO3` (single isomer, unassigned), which IC50 (Plasmodium falciparum [2]) is on record?
Its IC50 is 3.4 nM.

And the IC50 (Plasmodium falciparum [1])?
The IC50 was 6.6 nM.

`CCCN(CCC)CC[C@H]1O[C@@H]2O[C@]3(C)CC[C@H]4[C@H](C)CC[C@@H]([C@H]1C)[C@@]24OO3` was tested. Which IC50 (Plasmodium falciparum [1]) did it give?
The IC50 was 7.51 nM.

How did the ED90 (Mus musculus [4]) turn out when `C[C@H]1[C@@H](CCN2CCN(c3ccccc3)CC2)O[C@@H]2OC3(C)CCC4[C@H](C)CC[C@@H]1[C@]42OO3` (single isomer, unassigned) was run?
Its ED90 is greater than 10 mg/kg.

What about the ED50 (Mus musculus [5]) of the same molecule?
The ED50 was less than 10 mg/kg.

What about the IC50 (Plasmodium falciparum [1]) of the same molecule?
Its IC50 is 3.15 nM.

For `C[C@H]1[C@@H](OCc2cccc(CN3CCN(c4ccc(F)cc4)CC3)c2)O[C@@H]2OC3(C)CCC4[C@H](C)CC[C@@H]1[C@]42OO3` (single isomer, unassigned), which IC50 (Plasmodium falciparum [2]) is on record?
Its IC50 is 12.6 nM.

What about the IC50 (Plasmodium falciparum [1]) of the same molecule?
The IC50 was 12.6 nM.
